ChEMBL document CHEMBL5674876, “Epigenetic Activation of Pro-angiogenic Signaling Pathways in Human Endothelial Progenitors Increases Vasculogenesis” (Stem Cell Reports, 2017)
Active and inactive are the calls of the source.

How the values were obtained:
HUVEC [1] = test: Effect on pro-angiogenic property in human umbilical cord derived endothelial colony forming cells assessed as cell migration treated for 10 hrs measured by crystal violet staining analysis based gap closure assay; type: functional; conditions: dose 2.5-20 nM
HUVEC [2] = test: Effect on pro-angiogenic property in human umbilical cord derived endothelial colony forming cells assessed as increase in DLL1 level by qRT-PCR analysis; type: functional, cell-based
HUVEC [3] = test: Effect on pro-angiogenic property in human umbilical cord derived endothelial colony forming cells assessed as increase in SHH level by qRT-PCR analysis; type: functional, cell-based
HUVEC [4] = test: Effect on pro-angiogenic property in human umbilical cord derived endothelial colony forming cells assessed as formation of capillary network on matrigel at 2.5 to 500 nM; type: functional, cell-based; conditions: dose 2.5-500 nM
Summary of the method: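 Drug- or vehicle-pretreated ECFCs seeded at 5,000 cells/well on phenol-red-free growth-factor-reduced Matrigel in duplicate; after 24 hr stained with 5 μg/mL calcein 5 min at 37°C, imaged at 2.5×. Total tube length expressed as percentage of vehicle control ±SEM, three independent experiments.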

Measured: Activity

Cc1[nH]c2ccccc2c1CCNCc1ccc(/C=C/C(=O)NO)cc1
active: HUVEC [1] Dose-Dependent Effect | HUVEC [2] | HUVEC [3] | HUVEC [4] Dose-Dependent Effect
